pIC50: −log10 of the molar value.
Molecular target: Sphingosine kinase 2 (Homo sapiens, UniProt Q9NRA0)
Assay: Inhibition of human SPHK 2 (1 to 654 residues) by ADP Glo HTS assay
Method in brief: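 Lipid kinase selectivity assessed in a 15-kinase panel (Dundee University lipid kinase panel), IC50 determined.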

Sphingosine kinase 2, sequence (Q9NRA0 whole entry, the tested form may be a part): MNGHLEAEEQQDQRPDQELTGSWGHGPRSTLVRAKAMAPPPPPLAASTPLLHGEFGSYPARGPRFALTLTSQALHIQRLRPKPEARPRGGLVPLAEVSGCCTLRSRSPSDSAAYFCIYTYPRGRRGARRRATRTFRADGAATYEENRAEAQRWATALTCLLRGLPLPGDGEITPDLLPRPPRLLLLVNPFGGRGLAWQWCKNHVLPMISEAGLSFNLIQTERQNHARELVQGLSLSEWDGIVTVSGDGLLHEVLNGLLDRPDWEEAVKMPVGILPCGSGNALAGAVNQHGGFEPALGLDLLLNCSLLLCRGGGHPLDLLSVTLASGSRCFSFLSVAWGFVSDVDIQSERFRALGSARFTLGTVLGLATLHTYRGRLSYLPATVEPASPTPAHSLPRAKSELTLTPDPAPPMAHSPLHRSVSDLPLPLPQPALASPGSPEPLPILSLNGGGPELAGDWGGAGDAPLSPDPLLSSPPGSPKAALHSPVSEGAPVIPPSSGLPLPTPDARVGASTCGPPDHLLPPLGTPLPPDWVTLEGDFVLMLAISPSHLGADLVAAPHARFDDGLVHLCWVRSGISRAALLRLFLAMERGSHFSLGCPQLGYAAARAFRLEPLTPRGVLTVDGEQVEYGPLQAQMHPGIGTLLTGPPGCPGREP

pIC50: < 4.30
Structure (SMILES): O=C(c1cc([C@H]2CCCN2c2cc(F)cc(F)c2)c2oc(N3CCOCC3)cc(=O)c2c1)N1CCOCC1

Source: ChEMBL document CHEMBL4014298, “Discovery of a series of 8-(1-phenylpyrrolidin-2-yl)-6-carboxamide-2-morpholino-4H-chromen-4-one as PI3Kβ/δ inhibitors for the treatment of PTEN-deficient tumours” (Bioorg Med Chem Lett, 2017)
